{"source": "paper PMC5616206", "about": "(Toxicology Reports, 2016)", "key": {"[1]": {"test_system": "S. typhimurium strains TA98, TA100, TA1535, TA1537 and E. coli strain WP2 uvrA", "assay": "Bacterial reverse mutation test", "format": "cell-based", "conditions": "50–5000 μg/plate, plate incorporation, ±S9", "outline": "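The assay followed OECD Guideline 471 and used S. typhimurium TA98, TA100, TA1535 and TA1537 and E. coli WP2 uvrA. It was run with and without S9 from livers of Aroclor 1254-treated Sprague-Dawley rats. One compound was tested at 21–5000 μg/plate by plate incorporation and pre-incubation. The other was tested at 50–5000 μg/plate in an initial toxicity-mutation test and a confirmatory mutation test.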"}, "[2]": {"test_system": "Male and Female Hsd:ICR (CD-1) mice, bone marrow PCEs", "assay": "In vivo micronucleus assay in mice, S9229", "outline": "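Hsd:ICR (CD-1) mice were gavaged once with the test compound suspended in 1% methylcellulose (20 mL/kg) in both the range-finding and definitive phases. The definitive phase used 0, 500, 624, 1352 and 2000 mg/kg bw, 5/sex/group, with bone marrow sampled at 24 h. Additional vehicle, 1352 and 2000 groups were sampled at 48 h. Femoral marrow smears were stained with acridine orange and scored for mnPCEs and PCE/TE ratio. Cyclophosphamide 50 mg/kg was the positive control.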"}, "[3]": {"assay": "Pharmacokinetics of S9229 in rats, single iv or oral dose", "format": "in vivo, Sprague-Dawley rats", "conditions": "for AUC(0-t) / Cmax / Tmax / Vd / clearance / half-life / bioavailability: Sprague-Dawley, rat, plasma; for AUC0-24hr Ratio / Cmax Ratio: vs 10 mg/kg dose", "outline": "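Sprague-Dawley rats, 4/sex, received a 1 mg/kg bw IV bolus in 1% ethanol in saline, with tail-vein sampling from 2 min to 8 h. Oral groups (3/sex/group) were gavaged once with 10, 30 or 100 mg/kg bw in 1% methylcellulose and sampled from 15 min to 24 h. Plasma was assayed for parent and metabolites.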"}, "[4]": {"assay": "In vitro metabolism by human liver microsomes", "format": "in vitro ADME", "conditions": "S9229 incubation, relative to S9229 at time = 0"}, "[5]": {"test_system": "Primary human lymphocytes", "conditions": "for dose with substantial toxicity (at least 50% reduction in mitotic index): preliminary toxicity test"}, "[6]": {"assay": "In vivo metabolism of S9229 in rats", "set-up": "species or system Sprague-Dawley rats", "conditions": "rat plasma, 1 h time point, 100 mg/kg bw oral"}, "[7]": {"assay": "In vitro metabolism by rat liver microsomes", "format": "in vitro ADME, Sprague-Dawley rat", "conditions": "S9229 incubation, relative to S9229 at time = 0"}, "[8]": {"conditions": "oral gavage 10 mg/kg bw, female"}, "[9]": {"conditions": "oral gavage 30 mg/kg bw, female"}, "[10]": {"conditions": "oral gavage 100 mg/kg bw, female"}}, "note": "Entries after “also recorded” stand apart in the source; their conditions may differ. Read-outs that look alike come from different tables or passages of the source."}
{"smiles": "COC[C@@H](CC(C)C)NC(=O)c1ccc(C)c(C)c1", "note": "[S9229, (R)-N-(1-methoxy-4-methylpentan-2-yl)-3,4-dimethylbenzamide]", "values": [{"measurement": "Reverse mutation (in vitro), Result", "setting": "[1]", "value": "not mutagenic; also recorded: Negative"}, {"measurement": "Micronucleus formation (in vivo), Result", "setting": "[2]; 500, 624, 1352, 2000 mg/kg bw (oral)", "value": "neither clastogenic nor aneugenic; also recorded: Negative"}, {"measurement": "well tolerated highest dose tested", "setting": "[2]; preliminary dose range finding, oral, male and female mice", "value": 2000, "unit": "mg/kg bw"}, {"measurement": "AUC(0-t)", "setting": "[3]; female, iv, 1 mg/kg", "value": "1730 ± 376", "unit": "ng·h/mL"}, {"measurement": "Cmax", "setting": "[3]; female, iv, 1 mg/kg", "value": "3940 ± 1070", "unit": "ng/mL"}, {"measurement": "Tmax", "setting": "[3]; female, iv, 1 mg/kg", "value": 1.8, "unit": "min"}, {"measurement": "Vd", "setting": "[3]; female, iv, 1 mg/kg", "value": 2.82, "unit": "L/kg"}, {"measurement": "clearance", "setting": "[3]; female, iv, 1 mg/kg", "value": 7.9, "unit": "mL/min/kg"}, {"measurement": "half-life", "setting": "[3]; female, iv, 1 mg/kg", "value": "260 ± 99", "unit": "min"}, {"measurement": "bioavailability", "setting": "[3]; female, po", "value": "0.09 to 0.1", "unit": "%"}, {"measurement": "AUC(0-t)", "setting": "[3]; female, po, 10 mg/kg", "value": "15.2 ± 11.2", "unit": "ng·h/mL"}, {"measurement": "Cmax", "setting": "[3]; female, po, 10 mg/kg", "value": "10.5 ± 13.9", "unit": "ng/mL"}, {"measurement": "Tmax", "setting": "[3]; female, po, 10 mg/kg", "value": 15, "unit": "min"}, {"measurement": "bioavailability", "setting": "[3]; female, po, 10 mg/kg", "value": 0.09, "unit": "%"}, {"measurement": "half-life", "setting": "[3]; female, po, 10 mg/kg", "value": "57.6 ± 18", "unit": "min"}, {"measurement": "AUC(0-t)", "setting": "[3]; female, po, 30 mg/kg", "value": "49.5 ± 31.7", "unit": "ng·h/mL"}, {"measurement": "Cmax", "setting": "[3]; female, po, 30 mg/kg", "value": "55.4 ± 43.9", "unit": "ng/mL"}, {"measurement": "Tmax", "setting": "[3]; female, po, 30 mg/kg", "value": 15, "unit": "min"}, {"measurement": "bioavailability", "setting": "[3]; female, po, 30 mg/kg", "value": 0.1, "unit": "%"}, {"measurement": "half-life", "setting": "[3]; female, po, 30 mg/kg", "value": "109 ± 127", "unit": "min"}, {"measurement": "AUC(0-t)", "setting": "[3]; female, po, 100 mg/kg", "value": "175 ± 169", "unit": "ng·h/mL"}, {"measurement": "Cmax", "setting": "[3]; female, po, 100 mg/kg", "value": "102 ± 124", "unit": "ng/mL"}, {"measurement": "Tmax", "setting": "[3]; female, po, 100 mg/kg", "value": 100, "unit": "min"}, {"measurement": "bioavailability", "setting": "[3]; female, po, 100 mg/kg", "value": 0.1, "unit": "%"}, {"measurement": "half-life", "setting": "[3]; female, po, 100 mg/kg", "value": "61.8 ± 19.2", "unit": "min"}, {"measurement": "ratio of female/male AUC0-24hr", "setting": "[3]; iv 1 mg/kg", "value": 1.02}, {"measurement": "ratio of female/male Cmax", "setting": "[3]; iv 1 mg/kg", "value": 1.08}, {"measurement": "CL as % of hepatic blood flow", "setting": "[3]; iv, females", "value": 14.4, "unit": "%"}, {"measurement": "CL as % of hepatic blood flow", "setting": "[3]; iv, males", "value": 13.9, "unit": "%"}, {"measurement": "AUC(0-t)", "setting": "[3]; male, iv, 1 mg/kg", "value": "1690 ± 416", "unit": "ng·h/mL"}, {"measurement": "Cmax", "setting": "[3]; male, iv, 1 mg/kg", "value": "3650 ± 1180", "unit": "ng/mL"}, {"measurement": "Tmax", "setting": "[3]; male, iv, 1 mg/kg", "value": 1.8, "unit": "min"}, {"measurement": "Vd", "setting": "[3]; male, iv, 1 mg/kg", "value": 3.47, "unit": "L/kg"}, {"measurement": "clearance", "setting": "[3]; male, iv, 1 mg/kg", "value": 7.65, "unit": "mL/min/kg"}, {"measurement": "half-life", "setting": "[3]; male, iv, 1 mg/kg", "value": "323 ± 130", "unit": "min"}, {"measurement": "bioavailability", "setting": "[3]; male, po", "value": "0.04 to 0.1", "unit": "%"}, {"measurement": "AUC(0-t)", "setting": "[3]; male, po, 10 mg/kg", "value": "11.3 ± 10", "unit": "ng·h/mL"}, {"measurement": "Cmax", "setting": "[3]; male, po, 10 mg/kg", "value": "19.4 ± 24", "unit": "ng/mL"}, {"measurement": "Tmax", "setting": "[3]; male, po, 10 mg/kg", "value": 15, "unit": "min"}, {"measurement": "bioavailability", "setting": "[3]; male, po, 10 mg/kg", "value": 0.07, "unit": "%"}, {"measurement": "half-life", "setting": "[3]; male, po, 10 mg/kg", "value": "82.8 ± 76.8", "unit": "min"}, {"measurement": "AUC(0-t)", "setting": "[3]; male, po, 30 mg/kg", "value": "20.6 ± 3.7", "unit": "ng·h/mL"}, {"measurement": "Cmax", "setting": "[3]; male, po, 30 mg/kg", "value": "11.9 ± 0.6", "unit": "ng/mL"}, {"measurement": "Tmax", "setting": "[3]; male, po, 30 mg/kg", "value": 15, "unit": "min"}, {"measurement": "bioavailability", "setting": "[3]; male, po, 30 mg/kg", "value": 0.04, "unit": "%"}, {"measurement": "half-life", "setting": "[3]; male, po, 30 mg/kg", "value": "107 ± 41.4", "unit": "min"}, {"measurement": "AUC(0-t)", "setting": "[3]; male, po, 100 mg/kg", "value": "175 ± 57.8", "unit": "ng·h/mL"}, {"measurement": "Cmax", "setting": "[3]; male, po, 100 mg/kg", "value": "52.3 ± 12", "unit": "ng/mL"}, {"measurement": "Tmax", "setting": "[3]; male, po, 100 mg/kg", "value": 49.8, "unit": "min"}, {"measurement": "bioavailability", "setting": "[3]; male, po, 100 mg/kg", "value": 0.1, "unit": "%"}, {"measurement": "half-life", "setting": "[3]; male, po, 100 mg/kg", "value": "134 ± 65.4", "unit": "min"}, {"measurement": "AUC0-24hr Ratio", "setting": "[3]; [8]", "value": 1}, {"measurement": "Cmax Ratio", "setting": "[3]; [8]", "value": 1}, {"measurement": "AUC0-24hr Ratio", "setting": "[3]; oral gavage 10 mg/kg bw, male", "value": 1}, {"measurement": "Cmax Ratio", "setting": "[3]; oral gavage 10 mg/kg bw, male", "value": 1}, {"measurement": "AUC0-24hr Ratio", "setting": "[3]; [9]", "value": 3.26}, {"measurement": "Cmax Ratio", "setting": "[3]; [9]", "value": 5.28}, {"measurement": "AUC0-24hr Ratio", "setting": "[3]; oral gavage 30 mg/kg bw, male", "value": 1.82}, {"measurement": "Cmax Ratio", "setting": "[3]; oral gavage 30 mg/kg bw, male", "value": 0.61}, {"measurement": "AUC0-24hr Ratio", "setting": "[3]; [10]", "value": 11.5}, {"measurement": "Cmax Ratio", "setting": "[3]; [10]", "value": 9.68}, {"measurement": "AUC0-24hr Ratio", "setting": "[3]; oral gavage 100 mg/kg bw, male", "value": 15.5}, {"measurement": "Cmax Ratio", "setting": "[3]; oral gavage 100 mg/kg bw, male", "value": 2.70}, {"measurement": "% MS (EIC) Peak Area", "setting": "[4]; 10 min", "value": 86.9, "unit": "%"}, {"measurement": "% MS (EIC) Peak Area", "setting": "[4]; 20 min", "value": 70.6, "unit": "%"}, {"measurement": "% MS (EIC) Peak Area", "setting": "[4]; 60 min", "value": "~22.6", "unit": "%"}, {"measurement": "dose levels with visible precipitate in treatment medium", "setting": "[5]; beginning of the treatment period", "value": "≥ 322", "unit": "µg/mL"}, {"measurement": "dose with substantial toxicity (at least 50% reduction in mitotic index)", "setting": "[5]; non-activated 20-h exposure", "value": "≥ 263", "unit": "µg/mL"}, {"measurement": "dose with substantial toxicity (at least 50% reduction in mitotic index)", "setting": "[5]; non-activated and S9-activated 4-h exposure", "value": "≥ 789", "unit": "µg/mL"}, {"measurement": "parent compound as % of the total peak area", "setting": "[6]", "value": "less than 1%"}, {"measurement": "% MS (EIC) Peak Area", "setting": "[7]; 10 min", "value": 36.4, "unit": "%"}, {"measurement": "% MS (EIC) Peak Area", "setting": "[7]; 20 min", "value": 1.93, "unit": "%"}]}
